We go through 87 molecules from PubChem BioAssay AID624299 (Broad Institute, 2012).

The term AC50 denotes the midpoint of the concentration-response curve, whichever way the signal moves.

Values joined by “and” are separate entries in the source; they are usually repeats but may differ in a detail not shown here. Identical values can stand only once. Active and inactive are the calls of the source.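 How the source made its calls: active means compounds lowering the cell viability light signal with a fitted AC50 at most twice the top dose tested; inconclusive means flat fit with 30 to 70% inhibition, or poor fit; inactive means the rest.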 Bounds are passed on as bounds.

In one experiment the test system is MALME3 melanoma viability, CellTiter-Glo ATP luminescence, 24 h. In words: MALME3 melanoma cell viability reduction, dose response, orthogonal assay for MITF inhibitor project, CellTiter-Glo luminescence, dry powder samples, set 2 (AID 624299).
Settings: not given
The procedure, abridged: (§1)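 Measured by: CellTiter-Glo luminescence measuring cellular ATP | System: MALME3 melanoma cells | Doses: Multiple compound doses by pin transfer, day after seeding | Medium: Phenol-red-free IMDM with 10% FBS | Schedule: 37 °C compound incubation, 5 min RT before reading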
On the technique in general: ATP-based viability assays read luminescence as a measure of living cells.
`O=C1C(Nc2ccccc2)=C(N2CCSCC2)C(=O)c2ccccc21`: the AC50 is > 70 µM (inactive).
Same read-out and setting: as for `O=C1C(NS(=O)(=O)c2ccc(Br)cc2)=C(c2ccc(OC(F)(F)F)cc2)C(=O)c2ccccc21`, the figure is > 70 µM (inactive); as for `O=C(CNc1cccc2ccccc12)N/N=C/c1ccc([N+](=O)[O-])o1`, 22.8 µM.
`O=C(NC1=C(Cl)C(=O)c2ccccc2C1=O)c1ccccc1`: the concentration at half-maximal activity (AC50) is 5.7 µM.
With `C=CCNC1=C(NCCN(CC)CC)C(=O)c2ccccc2C1=O`, the AC50 was 8.96 µM.
Same read-out and setting: the same measure for `CCN1CCN(C2=C(NS(=O)(=O)c3ccc(Br)s3)C(=O)c3ccccc3C2=O)CC1`: 17.2 µM.
In the case of `C=CCNC1=C(N2CCOCC2)C(=O)c2ccccc2C1=O`, the AC50 is 5.76 µM.
With `O=C(NC1=C(c2ccc(OC(F)(F)F)cc2)C(=O)c2ccccc2C1=O)c1ccccc1F`, the AC50 was > 70 µM (inactive).
Consider `C=CCNC1=C(NC(=O)c2ccccc2)C(=O)c2ccccc2C1=O`, for which the AC50 was > 70 µM (inactive).
With `O=C1C(Nc2ccccc2)=C(N2CCN(c3ccccc3)CC2)C(=O)c2ccccc21`, the AC50 was > 70 µM (inactive).
Same read-out and setting: the same measure for `O=C1C(NS(=O)(=O)c2ccc(Br)s2)=C(N2CCOCC2)C(=O)c2ccccc21`: 25.7 µM; for `C=CCNC1=C(N(C)C(C)=O)C(=O)c2ccccc2C1=O`: 0.7 µM.
Regarding `CCN(CC)CCCNC1=C(N(C)C(C)=O)C(=O)c2ccccc2C1=O`, the half-maximal activity concentration (AC50) is 3.12 µM.
`O=C(NC1=C(N2CCCCC2)C(=O)c2ccccc2C1=O)c1ccccc1`: the AC50 is > 70 µM (inactive).
In the case of `CCN1CCN(C2=C(NS(=O)(=O)c3ccc(Br)cc3)C(=O)c3ccccc3C2=O)CC1`, the half-maximal activity concentration (AC50) was 20 µM.
`COc1cccc(-c2cc(C(=O)NC3=C(Cl)C(=O)c4ccccc4C3=O)ccc2OC)c1`: the AC50 was 16.3 µM.
`C=CCNC1=C(Nc2ccccc2)C(=O)c2ccccc2C1=O`: the AC50 is > 70 µM (inactive).
As for `NC1=CC(=O)c2ccccc2C1=O`, the AC50 is 7.89 µM.
As for `COc1ccc(C(=O)NC2=C(c3ccc(OC)cc3)C(=O)c3ccccc3C2=O)cc1`, the AC50 is 23.1 µM.
The same measure, in the same setting: the same measure for `CC1CCN(CC(CS(=O)(=O)c2ccc([N+](=O)[O-])cc2)N2CCC(C)CC2)CC1` (configuration not stated): 23 µM.
Take `C=CCNC1=C(N2CCN(CC)CC2)C(=O)c2ccccc2C1=O`: the AC50 is 17.9 µM.
Same read-out and setting: the same measure for `O=C1C(NS(=O)(=O)c2ccc(Br)s2)=C(N2CCSCC2)C(=O)c2ccccc21`: 30.2 µM.
For the molecule `COc1ccc(S(=O)(=O)N(C(C)=O)c2ccc(OC(C)=O)c3ccccc23)cc1[N+](=O)[O-]`, the concentration at half-maximal activity (AC50) was 19.6 µM.
Take `COc1ccc(C(=O)NC2=C(c3ccccc3)C(=O)c3ccccc3C2=O)cc1`: the half-maximal activity concentration (AC50) is 28.3 µM.
As to `CN1CCN(C2=C(NS(=O)(=O)c3ccc(Br)cc3)C(=O)c3ccccc3C2=O)CC1`, the AC50 is > 70 µM (inactive).
As to `NC1=C(c2ccc(OC(F)(F)F)cc2)C(=O)c2ccccc2C1=O`, the AC50 is > 70 µM (inactive).
Turning to `C=CCNC1=C(N2CCSCC2)C(=O)c2ccccc2C1=O`, the half-maximal activity concentration (AC50) was 5.96 µM.
`CC(=O)N(C)C1=C(N2CCN(C)CC2)C(=O)c2ccccc2C1=O`: the AC50 was 1.96 µM.
Still for that read-out and setting: as for `O=C(NC1=C(c2ccccc2)C(=O)c2ccccc2C1=O)c1ccco1`, the figure is 23.5 µM.
Consider `O=C(NC1=C(c2ccccc2)C(=O)c2ccccc2C1=O)c1ccc(Br)cc1`, for which the AC50 is > 70 µM (inactive).
Consider `O=C(NC1=C(c2ccccc2)C(=O)c2ccccc2C1=O)c1ccccc1`, for which the AC50 is 32.2 µM.
Turning to `NC1=C(NC(=O)c2ccccc2)C(=O)c2ccccc2C1=O`, the AC50 is 16.1 µM.
Regarding `Cc1ccc(C(=O)NC2=C(c3ccccc3)C(=O)c3ccccc3C2=O)o1`, the AC50 was 23.7 µM.
Turning to `O=C1C(NS(=O)(=O)c2ccc(Br)cc2)=C(N2CCOCC2)C(=O)c2ccccc21`, the half-maximal activity concentration (AC50) was 23.4 µM.
With `O=C(NC1=C(N2CCSCC2)C(=O)c2ccccc2C1=O)c1ccccc1`, the half-maximal activity concentration (AC50) was 18.8 µM.
With `O=C(NC1=C(N2CCOCC2)C(=O)c2ccccc2C1=O)c1ccc(Br)cc1`, the AC50 is 16.1 µM.
Same read-out and setting: as for `COc1cccc(C2=C(NC(=O)c3ccccc3)C(=O)c3ccccc3C2=O)c1`, the figure is 20.4 µM; as for `COc1ccc(C2=C(NC(=O)c3ccc(Cl)cc3)C(=O)c3ccccc3C2=O)cc1`, 32 µM; as for `O=C1C(NS(=O)(=O)c2ccccc2)=C(N2CCOCC2)C(=O)c2ccccc21`, 26.9 µM.
Regarding `CCN1c2ccccc2NC2N=C(OC)C(c3ccccc3)C21` (configuration not stated), the AC50 is 6.63 µM.
Regarding `CC(=O)NC1=C(c2ccc(Cl)cc2)C(=O)c2ccccc2C1=O`, the AC50 was 13.9 µM.
In the case of `O=C(NC1=C(N2CCOCC2)C(=O)c2ccccc2C1=O)c1ccccc1`, the AC50 was 24.4 µM.
Same read-out and setting: the same measure for `CC(=O)N(C)C1=C(N2CCCCC2)C(=O)c2ccccc2C1=O`: 4.94 µM; for `COc1ccc(C2=C(NC(=O)c3ccccc3OC)C(=O)c3ccccc3C2=O)cc1`: > 70 µM (inactive); for `O=C1C(NS(=O)(=O)c2ccc(Br)cc2)=C(N2CCCCC2)C(=O)c2ccccc21`: 31.5 µM.
Turning to `CN1CCN(C2=C(NS(=O)(=O)c3cccs3)C(=O)c3ccccc3C2=O)CC1`, the concentration at half-maximal activity (AC50) is 11.7 µM.
For `O=C1C(Nc2ccccc2)=C(N2CCCCC2)C(=O)c2ccccc21`, the AC50 is 5.84 µM.
Take `C[C@@H](NC1=C(Nc2ccccc2)C(=O)c2ccccc2C1=O)c1ccccc1`: the AC50 was > 70 µM (inactive).
On the same count and under the same terms, as for `CCN1CCN(C2=C(N(C)C(C)=O)C(=O)c3ccccc3C2=O)CC1`, the figure is 2.5 µM; as for `COC1=C(NS(=O)(=O)c2ccccc2)C(=O)c2ccccc2C1=O`, 13.4 µM.
Regarding `CC(=O)N(C)C1=C(N2CCOCC2)C(=O)c2ccccc2C1=O`, the half-maximal activity concentration (AC50) was 7.36 µM.
`CC(=O)NC1=C(c2ccc3c(c2)oc2ccccc23)C(=O)c2ccccc2C1=O`: the concentration at half-maximal activity (AC50) was 22 µM.
As to `CCN(CC)CCCNC1=C(Nc2ccccc2)C(=O)c2ccccc2C1=O`, the AC50 is 25.5 µM.
`C=CCNC1=C(N2CCN(C)CC2)C(=O)c2ccccc2C1=O`: the concentration at half-maximal activity (AC50) is 19.1 µM.
`COc1ccc(C2=C(NC(=O)c3cccc(OC)c3)C(=O)c3ccccc3C2=O)cc1`: the half-maximal activity concentration (AC50) was 26.8 µM.
Take `CN1CCN(C2=C(NS(=O)(=O)c3ccccc3)C(=O)c3ccccc3C2=O)CC1`: the AC50 was 7.3 µM.
As for `CN1CCN(C2=C(NC(=O)c3ccccc3)C(=O)c3ccccc3C2=O)CC1`, the AC50 was 5.16 µM.
Regarding `O=C1C(NCCCN2CCOCC2)=C(Nc2ccccc2)C(=O)c2ccccc21`, the AC50 is > 70 µM (inactive).
Consider `COc1ccc(C2=C(NC(C)=O)C(=O)c3ccccc3C2=O)cc1`, for which the concentration at half-maximal activity (AC50) was 12 µM.
As to `CCN1CCN(C2=C(Nc3ccccc3)C(=O)c3ccccc3C2=O)CC1`, the AC50 is 12.4 µM.
Regarding `CC(=O)NC1=C(c2ccccc2)C(=O)c2ccccc2C1=O`, the AC50 is 18.6 µM.
Regarding `O=C1C=C(Nc2ccccc2)C(=O)c2ccccc21`, the AC50 was 2.18 µM.
Still for that read-out and setting: the same measure for `CN1CCN(C2=C(Nc3ccccc3)C(=O)c3ccccc3C2=O)CC1`: 16.4 µM; for `CCN1CCN(C2=C(NS(=O)(=O)c3cccs3)C(=O)c3ccccc3C2=O)CC1`: 14.9 µM.
With `C=CCNC1=C(N2CCCCC2)C(=O)c2ccccc2C1=O`, the AC50 is 1.61 µM.
For the molecule `CCN1CCN(C2=C(NC(=O)c3ccc(Br)cc3)C(=O)c3ccccc3C2=O)CC1`, the AC50 is 1.79 µM.
As to `C=CCNC1=C(Cl)C(=O)c2ccccc2C1=O`, the concentration at half-maximal activity (AC50) is 9.65 µM and 12.4 µM.
Take `CCN1CCN(C2=C(NC(=O)c3ccccc3)C(=O)c3ccccc3C2=O)CC1`: the AC50 was 3.93 µM.
In the case of `O=C1C(NS(=O)(=O)c2cccs2)=C(N2CCOCC2)C(=O)c2ccccc21`, the AC50 is 21.7 µM.
Consider `CN1CCN(C2=C(NC(=O)c3ccc(Br)cc3)C(=O)c3ccccc3C2=O)CC1`, for which the half-maximal activity concentration (AC50) is 1.93 µM.
For the molecule `C=C1C(=O)OC2C1CC/C(C)=C\CCC1(C)OC21` (configuration not stated), the AC50 was 22.9 µM.
Take `CN1CCN(C2=C(NS(=O)(=O)c3ccc(Br)s3)C(=O)c3ccccc3C2=O)CC1`: the AC50 is 12.5 µM.
Regarding `O=C(NC1=C(N2CCSCC2)C(=O)c2ccccc2C1=O)c1ccc(Br)cc1`, the AC50 was 20.8 µM.
For the molecule `C=CCNC1=C(NCCCN(CC)CC)C(=O)c2ccccc2C1=O`, the AC50 was 16.2 µM.
As for `Cc1nc2ccccc2n1/N=C/c1ccc([N+](=O)[O-])s1`, the AC50 was 11.3 µM.
The same measure, in the same setting: as for `COc1ccc(C2=C(NC(=O)c3ccccc3Cl)C(=O)c3ccccc3C2=O)cc1`, the figure is 21.3 µM; as for `COc1ccc(C(=O)NC2=C(c3ccc(OC(F)(F)F)cc3)C(=O)c3ccccc3C2=O)cc1`, > 70 µM (inactive).
Consider `CC(=O)NC1=C(c2cccc(Cl)c2)C(=O)c2ccccc2C1=O`, for which the AC50 is 13.1 µM.
For `COc1ccc(C2=C(N)C(=O)c3ccccc3C2=O)cc1`, the AC50 is > 70 µM (inactive).
In the case of `O=C1C(Nc2ccccc2)=C(N2CCOCC2)C(=O)c2ccccc21`, the AC50 was 15.6 µM and 24.9 µM.

System in the next experiment: not listed separately
Described as above. The settings on record: MALME3 melanoma viability, CellTiter-Glo ATP luminescence, 24 h; at 35 µM (top of the series). The procedure, abridged:
as §1
Take `O=C(NC1=C(c2ccc(Oc3ccccc3)cc2)C(=O)c2ccccc2C1=O)c1ccccc1`: the activity change, negative = inhibition was -15.3% (inactive).
In the case of `O=C(NC1=C(N2CCN(c3ccccc3)CC2)C(=O)c2ccccc2C1=O)c1ccccc1`, the activity change, negative = inhibition is -8.35% (inactive).
For the molecule `O=C(NC1=C(c2ccc(OC(F)(F)F)cc2)C(=O)c2ccccc2C1=O)c1ccc(Br)cc1`, the activity change, negative = inhibition is 2.43% (inactive).
As for `C=CCNC1=C(NCC=C)C(=O)c2ccccc2C1=O`, the activity change, negative = inhibition was 2.12% (inactive).
Take `COc1ccc(C2=C(NC(=O)c3ccc4ccccc4c3)C(=O)c3ccccc3C2=O)cc1`: the activity change, negative = inhibition was -7.26% (inactive).
For `O=C1C(NS(=O)(=O)c2ccc(Br)cc2)=C(N2CCN(c3ccccc3)CC2)C(=O)c2ccccc21`, the activity change, negative = inhibition is -51.2% (inactive).
Same read-out and setting: the same measure for `COc1ccc(C2=C(NC(=O)c3ccc(OC)cc3-c3cccc(OC)c3)C(=O)c3ccccc3C2=O)cc1`: -8.34% (inactive).
